RGS4 inh = inhibitors of human RGS4; P49798; HEK293 M3R/RGS4 inducible, Fluo-4 calcium flux; stronger effect = higher value; triggered by carbachol at its EC20; B-score at 10 µM; 310,000 compounds, 0.45% hits;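 active = B-score, a plate-corrected calcium signal, over three deviations above library mean, with baseline fluorescence within five deviations of library mean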;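 also: RGS4 expression induced by doxycycline in cells with stable M3 receptor; B-score is computed from the integrated fluorescence ratio over baseline after carbachol; higher B-score means a larger calcium signal and so more RGS4 inhibition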
Target sequence (P49798 whole entry, looked up): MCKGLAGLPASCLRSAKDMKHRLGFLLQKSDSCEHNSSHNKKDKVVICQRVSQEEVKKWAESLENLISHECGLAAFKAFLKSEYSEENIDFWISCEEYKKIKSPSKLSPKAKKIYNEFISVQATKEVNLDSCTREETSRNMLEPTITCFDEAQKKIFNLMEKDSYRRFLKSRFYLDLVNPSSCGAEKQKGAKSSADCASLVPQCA
MrgX1 ag = human MrgX1 receptor agonism, primary screen; MrgX1-HEK293 cells, Fluo-4 calcium fluorescence, agonist mode; stronger effect = higher value; AID 588627; B-score at 10 µM; 310,000 compounds, 0.44% hits;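 active = calcium response B-score plate-corrected fluorescence ratio at least 3 library SD, with starting fluorescence B-score inside 5 SD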
Target sequence (Q96LB2 whole entry, looked up): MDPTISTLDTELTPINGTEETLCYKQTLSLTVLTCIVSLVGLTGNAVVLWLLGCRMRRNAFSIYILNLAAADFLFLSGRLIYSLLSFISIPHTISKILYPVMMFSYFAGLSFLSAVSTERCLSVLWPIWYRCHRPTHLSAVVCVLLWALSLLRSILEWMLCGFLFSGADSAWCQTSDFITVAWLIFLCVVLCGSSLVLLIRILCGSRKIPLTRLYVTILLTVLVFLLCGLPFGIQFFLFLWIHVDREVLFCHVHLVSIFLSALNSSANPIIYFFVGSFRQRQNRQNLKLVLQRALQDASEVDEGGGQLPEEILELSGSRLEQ
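Material: MrgX1-expressing HEK293 cells / Dosing: compound as first of three additions / Incubation: overnight seeding, then 1 h dark dye loading / Signal: Fluo-4 NW calcium fluorescence / Evaluation: B-scored fluorescence response ratio / Benchmarks: positive and negative control wells on each plate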
MrgX1 PAM = human MrgX1 positive allosteric modulation, primary screen; 310,000 compounds, 0.63% hits; Q96LB2; AID 588675; MrgX1-HEK293, Fluo-4 calcium flux, FDSS; stronger effect = higher value; B-score at 10 µM;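 active = plate-corrected calcium response at least 3 library SD above typical, normal starting fluorescence, not activating the receptor alone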;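 also: compound read alongside a low EC10 to EC30 dose of BAM8-22 agonist; peak minus trough fluorescence over baseline measured at the second addition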
MrgX1 antagonist = human MrgX1 receptor antagonism, primary screen. MRGX1-HEK293 calcium flux, Fluo-4, BAM8-22 antagonism; stronger effect = lower value. B-score at 10 µM. Q96LB2. 310,000 compounds, 1.3% hits. AID 588676;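 active = calcium-response B-score plate-corrected more than 3 library SD below zero, starting fluorescence within 5 deviations, no agonist response on first addition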;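 also: peak minus trough fluorescence over baseline after final BAM8-22 challenge near maximal dose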
RGS4 act = potentiators or activators of RGS4; 310,000 compounds, 0.92% hits; HEK293 M3R/inducible RGS4, carbachol calcium flux Fluo4; stronger effect = lower value; B-score at 10 µM;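 active = B-score of the integrated calcium signal more than 4 SD below the library mean, with starting fluorescence not abnormally high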;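 also: negative B-score means reduced calcium response which marks RGS4 activation or potentiation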
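Assay system: Inducible-RGS4 HEK293 cells carrying M3 receptor | Schedule: Compound preincubation 20 min at room temperature before agonist | Signal: Kinetic calcium fluorescence imaging with Fluo4-AM dye, 2 µM | Read-out basis: B score from integrated fluorescence ratio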
RGS4 act valid = RGS4 activation, validation assay; shares compounds with RGS4 act; HEK293 M3R/RGS4 inducible, carbachol calcium flux Fluo4; inhibition, % at 10 µM; 1,100 compounds, 89% hits; AID 602282;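 active = inhibition above 3 SD of the buffer control wells, cut at about 41% in these data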;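 also: signal is the integrated peak-minus-minimum Fluo4 fluorescence over baseline ratio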
RGS4 act ctr = RGS4 activator counter-screen hit in non-induced cells; shares compounds with RGS4 act; HEK293 M3R non-induced RGS4, Fluo4 calcium flux; after carbachol challenge at its EC90; inhibition, % at 10 µM; 1,100 compounds, 82% hits; AID 602283;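 active = inhibition exceeding 3 SD of buffer-only control wells, cut at about 26% in these data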;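 also: percent drop in integrated peak-minus-baseline over baseline Fluo4 ratio after carbachol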
Numbers stand for hits; - = inactive; . = not tested or not shown; ! = not confirmed by another sample. A selection: hits, their analogues and other compounds. The true share with any hit is near 3.5%.

SMILES	RGS4 inh	MrgX1 ag	MrgX1 PAM	MrgX1 antagonist	RGS4 act	RGS4 act valid	RGS4 act ctr
O=C(O)c1cccnc1SCc1cccc(Br)c1	-	-	-	-	-	.	.
CCC1=NN2C(=N)/C(=C/c3ccc(OS(=O)(=O)c4ccc(C)cc4)c(OC)c3)C(=O)N=C2S1	-	-	-	-	-	.	.
Cn1c(SCC(=O)Nc2ccc(Br)cc2)nc(O)cc1=O	-	-	-	-	-	.	.
S=C(NCC1CCCCC1)Nc1ccc(Oc2ccccc2)cc1	-	-	-	-	-7.61	93.0	59.8
COC(=O)c1ccc(-c2noc(CN3CCCCC3c3nccn3C)n2)cc1 (configuration not stated)	-	-	-	-	-10	91	68
CC1CCN(CCCCOc2ccccc2-c2ccccc2)CC1	-	-	-	-	-8.4	72	84
CCCCCCN=CC1=C(O)C(C(=O)OC)C(C)(C)CC1=O (configuration not stated)	-	-	-	-	-	.	.
O=C(O)CCn1nnc(-c2ccccc2)n1	-	-	-	-	-	.	.
N#C/C(=N\Nc1ccc(S(=O)(=O)N2CCc3ccccc32)cc1)C(N)=S	-	-	-	-	-	.	.
N#Cc1ccccc1NC(=O)c1ccc2c(c1)OCCO2	-	-	-	-	-	.	.
O=C1/C(=C/c2cccs2)CCC/C1=C\c1cccs1	-	-	-	-	-	.	.
COc1ccc2cc3cc(C(=O)Nc4ccccc4N4CCN(C)CC4)oc3nc2c1	-	-	-	-	-8.9	40	-
C=CCOc1ccc(C2C(C(=O)c3ccc(C)o3)=C(O)C(=O)N2Cc2cccnc2)cc1 (configuration not stated)	-	-	-	-	-	.	.
CCN(CC)CCCNC(=O)c1cc2c(=O)n(CC)c3ccccc3c2s1	-	-	-	-	-	.	.
Cc1ccc(-c2csc3ncnc(N4CCN(c5ccccc5O)CC4)c23)cc1	-	-	-	-	-	.	.
COc1cccc(CN2CCN(C(c3ccccc3)c3ccccc3)CC2)c1O	-	-	-	-	-8.8	92	75
C=CCC1(Cl)C(=O)C(Cl)=C(N2CCOCC2)C1(OC)OC (configuration not stated)	-	-	-	-	-	.	.
CCCCS/C(=C(/C#N)C(N)=O)c1cc2c([nH]1)CCCC2	-	-	-	-	-8.2	94	92
CCCCc1cc(O)c(CCCC)c(O)c1	-	-	-	-11	-8	92	88
COC(=O)[C@@H]1CCCN1Cc1nc(Cc2ccccc2F)no1	-	-	-	-	-	.	.
CC1(C(=O)N/N=C/c2ccccc2)CC1(Cl)Cl (configuration not stated)	-	-	-	-	-	.	.
CCS(=O)(=O)c1ccc(O)c(NC(=O)Nc2ccc(C(C)(C)C)cc2)c1	-	-	-	-	-	.	.
O=C(C1CCN(S(=O)(=O)c2cccs2)CC1)N(c1ccccn1)C1CCCCC1	-	-	-	-	-	.	.
O=C1C=C(N2CCCCCC2)C2(CCCCC2)O1	-	-	-	-	-8.4	66	-
COc1ccc(CCNc2nc(N3CCCCC3)nc(N3CCCCC3)n2)cc1OC	-	-	-	-	-8.4	76	46
SMILES	RGS4 inh	MrgX1 ag	MrgX1 PAM	MrgX1 antagonist	RGS4 act	RGS4 act valid	RGS4 act ctr
CN(Cc1ccccc1O)CC1CCCN(CCc2ccc(Cl)cc2)C1 (configuration not stated)	-	-	-	-	-10	94	73
N#Cc1ccsc1NC(=O)CCN1CCN(C(c2ccccc2)c2ccccc2)CC1	-	-	-	-	-9.1	74	84
Cc1ccc2c(c1)CCCN2C(=O)c1cc(C)on1	-	-	-	-	-	.	.
COC(=O)c1ccc(OC)c(CSc2nnc(-c3ccc(C(C)(C)C)cc3)o2)c1	-	-	-	-	-7.9	58	84
CCn1c(CNC(=O)c2cccnc2)cc2ccccc21	-	-	-	-	-	.	.
O=C(NCC1CCCO1)c1ccc(NC(=O)c2cccc([N+](=O)[O-])c2)cc1 (configuration not stated)	-	-	-	-	-	.	.
COCc1ccc(CN2CCC(C(=O)Nc3cccc(-c4cscn4)c3)CC2)o1	-	-	-	-	-	.	.
OC(C#CCN1CCCC1)(c1ccccc1)c1cccc(F)c1 (configuration not stated)	-	-	-	-	-8.4	92	96
CC(C)C(O)(CC#CCN1CCCC1)c1ccccc1 (configuration not stated)	-	-	-	-	-9.2	92	44
COc1cc(-c2cc(-c3ccc(N)cc3)[nH]c(=O)c2C#N)cc(OC)c1OC	-	-	-	-	-8	-	-
Cc1ccc(Sc2c(C#N)c(-c3ccccc3)nn2C)cc1	-	-	-	-	-8	74	36
O=C(Nc1ccc(F)c(Cl)c1)N1CCCCCC1	-	-	-	-	-	.	.
CC(C)(C)OC(=O)N1CCN(CCNC(=O)c2ccccc2)CC1	-	-	-	-	-	.	.
CCN1CCN(c2ncnc3scc(-c4ccc(C)c(C)c4)c23)CC1	-	-	-	-	-9.2	92	87
CC(=O)C1C(c2ccc(C)cc2)c2c(noc2C)CC1(C)O (configuration not stated)	-	-	-	-	-	.	.
COc1cccc(NC(=O)c2ccc3c(O)c(S(=O)(=O)c4ccccc4)c(=O)[nH]c3c2)c1	-	-	-	-	-	.	.

Screening data: PubChem BioAssay, Johns Hopkins Ion Channel Center
